This is a sample that favours compounds with a hit; in the whole collection about 2.2% have one here.
rCAG RNA binder: binds r(CAG) RNA repeats; AID 651821; actives 1.3% (n = 370,000); inhibition, % at 3 µM; r(CAG) RNA repeat, TO-PRO-1 dye displacement fluorescence;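 active = inhibition above the plate cutoff, the mean of all test compounds on that plate plus 3 SD, cut at about 35% in these data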;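 also: 0% = DMSO alone and 100% = 100 µM mitoxantrone as full dye displacement; higher means more dye released from RNA so lower well fluorescence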
NadD block: inhibitors of Staphylococcus aureus NadD; inhibition, % at 20 µM; purified NadD enzyme, colorimetric absorbance read-out; AID 602399; actives 0.78% (n = 360,000); in the data active = inhibition above about 26%
ARFGAP1 inhibitor: inhibitors of rat ARFGAP1; Q62848; Arfgap1-stimulated ARF1 GTP hydrolysis, GDP FP detection; inhibition, % at 16.5 µM; actives 0.26% (n = 360,000); AID 651572;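 active = inhibition above a per-plate limit, mean inhibition of low control wells plus 3 SD, cut at about 25% in these data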;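 also: 0% = DMSO wells with enzyme and 100% = wells lacking Arfgap1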
Target sequence (Q62848 1-136 limits assumed): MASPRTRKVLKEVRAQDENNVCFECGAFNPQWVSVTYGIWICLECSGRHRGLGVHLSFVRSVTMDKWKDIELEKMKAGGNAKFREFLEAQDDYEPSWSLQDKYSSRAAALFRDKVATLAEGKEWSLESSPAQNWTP
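Material – truncated rat Arfgap1 GAP domain · Buffer or medium – HEPES-based buffer, pH 7.5 · Reagent – human ARF1(Δ1-17)-GTP substrate · Dosing – 16.5 µM single point, 1.26% DMSO · Schedule – GTP hydrolysis reaction 2 h at 25 °C · Technique – GDP detection by fluorescence polarization · Benchmarks – No-Arfgap1 wells (100%) versus DMSO full-reaction wells (0%) · Repeats – single replicate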
ASAP1 GAP inh: blocks human ASAP1-stimulated Arf1 GTP hydrolysis; Q9ULH1; GDP FP detection; inhibition, % at 16.5 µM; actives 0.19% (n = 360,000); in the data active = inhibition above about 25%;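 also: 0% = vehicle with enzyme and substrate and 100% = no enzyme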
Target sequence (Q9ULH1 325-724 limits assumed): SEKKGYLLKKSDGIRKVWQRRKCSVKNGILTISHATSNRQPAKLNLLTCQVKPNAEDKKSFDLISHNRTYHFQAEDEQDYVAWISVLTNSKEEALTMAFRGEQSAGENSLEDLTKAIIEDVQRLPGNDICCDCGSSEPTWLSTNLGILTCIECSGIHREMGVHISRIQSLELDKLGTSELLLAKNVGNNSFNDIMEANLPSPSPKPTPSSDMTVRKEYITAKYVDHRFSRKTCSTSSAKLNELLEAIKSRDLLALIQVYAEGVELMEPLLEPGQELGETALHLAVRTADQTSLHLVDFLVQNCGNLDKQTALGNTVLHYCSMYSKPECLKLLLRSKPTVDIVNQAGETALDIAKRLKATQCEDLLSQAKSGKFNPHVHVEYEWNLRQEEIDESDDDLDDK
ASAP1 inh confirm: ASAP1 inhibition confirmed; shares compounds with ASAP1 GAP inh; ASAP1-stimulated Arf1 GTPase, GDP fluorescence polarization; inhibition, % at 16.5 µM; actives 37% (n = 620);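 active = mean inhibition over triplicates exceeds the hit threshold derived for the earlier primary screening run, cut at about 25% in these data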
Starred values were filed as active, the others as inactive; / = no result shown.

SMILES	rCAG RNA binder	NadD block	ARFGAP1 inhibitor	ASAP1 GAP inh	ASAP1 inh confirm
COc1ccc(OC)c(C(C(=O)NC2CCCCC2)N(Cc2ccco2)C(=O)c2ccccn2)c1 (centres undefined)	-1	0	2	26*	-1
O=C(O)COc1ccc(NC(=O)c2ccc3c(c2)C(=O)N(CC2CCCO2)C3=O)cc1 (centres undefined)	5	-6	0	-1	/
Cc1ccc(-n2c(=O)cc(N3CC(C)CC(C)C3)[nH]c2=O)cc1 (centres undefined)	-3	-1	-8	-5	/
Cc1ccc(NC(=O)CSc2ncccc2C(=O)Oc2cccc([N+](=O)[O-])c2)cc1Cl	4	-2	7	44*	39*
S=c1[nH]nc(-c2ccccn2)n1/N=C/c1cccc2ccccc12	2	9	9	-3	/
COC(=O)[C@]1(CNS(=O)(=O)C2CC2)CC(=O)N(C)[C@@H]1c1ccccc1	-1	/	/	/	/
O=C(C1CCC(CNS(=O)(=O)c2ccccc2)CC1)N1CCCCC1 (centres undefined)	-7	-9	6	28*	0
O=C(NCCO)C1(C(=O)C2CC2)CC(c2ccccc2C(F)(F)F)=NO1 (centres undefined)	3	/	/	/	/
COc1ccc(Br)cc1C(=O)Nc1ccc(N2CCCC2)cc1	18	3	46*	32*	49*
Cc1ccc(Nc2cc(C)c3c(O)cccc3n2)cc1C	18	-4	9	30*	18
FC(F)(F)c1ccccc1Cn1ccc2ccc(-c3ccc4ccn(Cc5ccccc5C(F)(F)F)c4c3)cc21	4	/	/	/	/
N#CCC1(O)C(=O)Nc2ccccc21 (centres undefined)	0	/	-6	-8	/
CCc1ccc(CCOc2ccc(CC3SC(=O)NC3=O)cc2)nc1 (centres undefined)	15	3	12	25*	3
Cc1ccc(C(=O)Nc2cccc(NC(=O)c3ccc(C)c([N+](=O)[O-])c3)n2)cc1[N+](=O)[O-]	2	22	5	28*	28*
O=C(NCc1cccc(C(F)(F)F)c1)c1cccc2c1C(=O)c1ccc(N3CCC(Cc4ccccc4)CC3)cc1S2(=O)=O	/	23	/	/	/
COC(=O)[C@@]12CCCCC3=C1N(CCC3)C(=O)[C@H]2CC(=O)NCCCCc1ccccc1	-3	/	/	/	/
O=C(COc1c(F)c(F)c(C(F)(F)F)c(F)c1F)Nc1ccc(N2CCOCC2)c(Cl)c1	-10	-6	6	25*	7
C[C@H](CO)N1C[C@H](C)[C@H](CN(C)C(=O)Nc2ccc(F)cc2)Oc2ncc(Br)cc2C1=O	3	/	6	3	/
COC(=O)CN1CCN(C(=O)c2nocc2C)CC1	1	/	/	/	/
Cc1noc(C)c1COc1ccc(C(=O)OCC(=O)NCc2ccccc2Cl)cc1	-2	-7	8	28*	2
Cc1noc(C)c1COc1cccc(C(=O)OCC(=O)NC(=O)c2ccc(OC(F)F)cc2)c1	2	8	18	30*	24
NC(=O)COC(=O)CC(NC(N)=O)c1ccc(Cl)cc1 (centres undefined)	1	1	1	26*	0
CC1(C(=O)NS(=O)(=O)c2cccs2)CCN1C(=O)C1(c2ccccc2)CCCC1 (centres undefined)	19	-10	9	-9	/
O=C(COC(=O)C1CC2CCCC(C1)C2=O)NC1CCCCC1 (centres undefined)	-1	0	7	26*	-3
O=C(O)c1ccc(/C=C2\SC(=Nc3ccccc3)N(c3ccccc3)C2=O)cc1	13	-3	0	6	/
SMILES	rCAG RNA binder	NadD block	ARFGAP1 inhibitor	ASAP1 GAP inh	ASAP1 inh confirm
CN(C)c1ccc(CC(=O)N2CCCC(c3cc(C(=O)Nc4ccc(F)c(Cl)c4)no3)C2)cc1 (centres undefined)	8	9	10	0	/
CCn1nc(NC(=O)c2ccncc2)c2cc3ccc(C)cc3nc21	-1	-3	7	25*	8
COc1ccc(OC(F)(F)F)cc1CC1(C)C(=O)Nc2c(Cl)ccc(Cl)c21 (centres undefined)	/	-8	/	/	/
c1cnc2c(c1)ccc1cccnc12	0	1	6	-5	/
Cc1ccc(/C=C2\C(=O)ON=C2c2ccccc2)o1	-2	-4	-3	0	/
CCOc1ccc(CC2S/C(=N/c3ccccn3)NC2=O)cc1 (centres undefined)	2	5	-11	3	/
Cc1c(O)ccc(/C=N/Nc2nc(-c3cccnc3)nc3ccccc23)c1O	31	36*	8	27*	22
O=C1c2ccccc2C(c2nnnn2-c2ccc3c(c2)OCCO3)N1CCc1ccccc1F (centres undefined)	2	-8	-7	-4	/
C/C=C(/C)C(=O)O[C@@H]1[C@H](OC(=O)C=C(C)C)c2c(ccc3ccc(=O)oc23)OC1(C)C	0	-2	-1	26*	3
C[C@H]1CCCCO[C@H](CN(C)Cc2ccccc2)[C@@H](C)CN([C@@H](C)CO)C(=O)c2cc(NC(=O)CCC(F)(F)F)ccc2O1	-1	-5	-4	8	/
COC(=O)[C@]12C[C@H](CC(=O)NCCCN3CCCC3=O)C(=O)N(CCC3=CCCCC3)C1=C[C@H](C(C)C)O[C@@H]2C1CC1	-2	/	/	/	/
COc1ccc(NC(=O)c2cc(-c3cc(F)ccc3OC(C)C)n[nH]2)cc1OC	0	-4	-2	-7	/
COc1ccc(-n2c(SCC(=O)Nc3nccs3)nnc2-c2ccccc2)cc1	-2	2	0	9	/
Cc1ccc(S(=O)(=O)NCCNc2ccc([N+](=O)[O-])cc2)cc1	4	-9	-2	29*	1
Cc1[nH]c2ccccc2c1CC(=O)Nc1ccc(Nc2cccnc2)c(Br)c1	12	/	21	27*	16
CC1(C)Cc2nc3sc4c(=O)n(CC(=O)NCc5ccco5)cnc4c3cc2CO1	10	-1	0	25*	8
CC1=C(C(=O)N(C(C)C)C(C)C)CC(CC(=O)NCc2cccs2)C(=O)N1Cc1ccc(C(C)(C)C)cc1 (centres undefined)	0	0	-9	-5	/
CCC(C)(C)NC(=O)C(c1ccc(OC)cc1)N(C(=O)CCC(=O)Nc1cc(C)on1)c1ccccc1OC (centres undefined)	0	1	-1	27*	5
Cc1cc(NC(=O)C2CCN(C(=O)c3ccco3)CC2)ccc1Br	-1	-1	3	30*	1
COc1cc(NC(=O)Cc2ccccc2)ccc1NC(=O)Cc1ccccc1	-3	-2	8	30*	3
O=C(CN1C(=O)CCSc2ccccc21)Nc1ccc(Cl)c(Cl)c1	6	/	/	/	/
Cc1ccc2nc(-c3cccc(Br)c3)c(Cc3cccc(F)c3)n2c1	7	/	9	-2	/
COCOc1ccc(/C=C/C(=O)c2c(OCOC)cc(OCOC)c(CC=C(C)C)c2O)cc1OCOC	/	5	/	/	/
COc1ccc(/C=C2/Sc3ccc(C(=O)NCCCN4CCOCC4)cc3NC2=O)cc1OC	4	-8	17	32*	89*
Fc1ccc(Cn2ccc3ccc(-c4ccc5ccn(Cc6ccc(F)cc6)c5c4)cc32)cc1	10	/	/	/	/
COc1ccc(C2c3sc(=O)[nH]c3SC3C4CCC(C4)C23)cc1OC (centres undefined)	6	4	3	4	/
Cc1ccc(N(C)S(=O)(=O)c2ccc3[nH]cc(C(=O)NCCCN4CCOCC4)c(=O)c3c2)cc1C	2	-9	-5	30*	5
O=C(COC(=O)c1cc[n+]([O-])cc1)Nc1cccc(F)c1	2	-5	8	-8	/
